According to ChEMBL document CHEMBL1124114, “Peripherally acting enkephalin analogues. 1. Polar pentapeptides” (J Med Chem, 1988):
Numbered stars: 1 amine (or outer) side, 2 acyl side, 3 side chain; on linkers, the order of the positions; unused ones are H or OH. Square brackets hold non-standard residues; d marks the D form. Peptide text beside a SMILES is read from it. * marks the point of attachment. Phe(4-NO2) = N[C@@H](Cc1ccc([N+](=O)[O-])cc1)C(=O)O; Tyr(Nα-amidino) = N=C(N)N[C@@H](Cc1ccc(O)cc1)C(=O)*; X1 = O=C([C@@H](CSS(=O)(=O)O)N[*:1])[*:2]; X3 = O=C([C@@H](CCS(=O)(=O)O)N[*:1])[*:2]; X2 = C[S+](C)CC[C@@H](N[*:1])C(=O)[*:2]

Key:
Type in all cases: functional
Mus musculus [1] = assay: In vivo inhibition of Acetic acid-induced writhing in mice (sc)
Procedure, shortened: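 Male TFW Tuck mice, five to six per group; acetic acid (0.6%) ip, 25 mL kg⁻¹; writhes counted for 5 min from 15 min after irritant. Compounds sc, 10 mL kg⁻¹. ED50 = dose giving 50% fewer writhes than vehicle, by linear regression.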

Cavia porcellus = organism: Cavia porcellus; assay: In vitro opioid activity of compound in the GPI (guinea pig ileum) by determination of inhibition of electrically induced contractions
Procedure, shortened: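 Terminal ileum segments from 300-350 g guinea pigs in 20-mL bath, 1-g tension, Krebs' bicarbonate gassed 95% O2/5% CO2. Coaxial stimulation 0.1 Hz, 0.5 ms, supramaximal voltage; isotonic recording of contractions. Dose-response curves with 15-min washout between doses; opioid nature checked by reversal with naloxone (1 μg mL⁻¹).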

[2] = Dose ratio in the presence / absence of N-methyl-nalorphine (11.5 mg/kg) in acetic acid (AA) writhing
Procedure, shortened: (§1)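 Male TFW Tuck mice, groups of five to six; acetic acid (0.6%) ip at 25 mL kg⁻¹; writhes counted 5 min starting 15 min post-irritant. N-methylnalorphine 11.5 mg kg⁻¹ ip 20 min before sc agonist (both 10 mL kg⁻¹). ED50 by linear regression (50% writhe reduction vs vehicle); dose ratio = shift of parallel regression lines with/without antagonist.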

Mus musculus [3] = assay: In vivo inhibition of phenyl-1,4-benzoquinone(PBQ) -induced writhing in mice (sc)
Procedure, shortened: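 Female CD1 Charles River mice, groups of five to six; PBQ 2.5 mg kg⁻¹ ip (10 mL kg⁻¹). Drug or vehicle sc 30 min before PBQ; writhes (abdominal contractions/hind-limb extensions) counted 2.5 min starting 10 min post-PBQ. ED50 = dose halving writhes vs vehicle, from linear regression.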

Mus musculus [4] = organism: Mus musculus; assay: Effective dose was measured in hot plate test.
Procedure, shortened: (§2)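 Male CFLP mice (Hacking and Churchill), groups of five to six, placed on copper plate at 55 °C; endpoint paw licking/shaking or jumping, 30-s cut-off. Drugs sc, 10 mL kg⁻¹. ED50 = dose doubling response latency vs vehicle, by parallel-line probit analysis.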

[5] = Dose ratio in the presence/absence of N-methyl-nalorphine (11.5 mg/kg) in acetic acid (AA) writhing; procedure, shortened: as §1
Mus musculus [6] = assay: Effective dose was measured in hot plate test; no effect 25 mg/kg; procedure, shortened: as §2

| Structure (SMILES) | ED50 (Mus musculus [1]) | IC50 for inhibition of electrically induced contractions (Cavia porcellus) | Ratio [2] | ED50 (Mus musculus [3]) | ED50 (Mus musculus [4]) | Ratio [5] | ED50 at 25 mg/kg (Mus musculus [6]) |
| --- | --- | --- | --- | --- | --- | --- | --- |
| NC(=O)[C@@H]1CCCN1C(=O)[C@H](Cc1ccc([N+](=O)[O-])cc1)NC(=O)CNC(=O)[C@@H](CCC(=O)O)NC(=O)[C@@H](N)Cc1ccc(O)cc1 | 1.4 mg/kg | 0.009 µM | 5.5 | 3 mg/kg | 7.6 mg/kg |  |  |
| NC(=O)[C@@H]1CCCN1C(=O)[C@H](Cc1ccc([N+](=O)[O-])cc1)NC(=O)CNC(=O)[C@@H](CCCN=C(N)N)NC(=O)[C@@H](N)Cc1ccc(O)cc1 | 5.7 mg/kg | 0.132 µM | 5.5 | 4.9 mg/kg | 35 mg/kg |  |  |
| NC(=O)[C@@H]1CCCN1C(=O)[C@H](Cc1ccc([N+](=O)[O-])cc1)NC(=O)CNC(=O)[C@@H](CSCCS(=O)(=O)[O-])NC(=O)[C@@H](N)Cc1ccc(O)cc1.[Na+] | 0.1 mg/kg | 0.0036 µM | 4 |  |  |  |  |
| N=C(N)N[C@@H](Cc1ccc(O)cc1)C(=O)N[C@H](CCC(=O)O)C(=O)NCC(=O)N[C@@H](Cc1ccc([N+](=O)[O-])cc1)C(=O)N1CCC[C@H]1C(N)=O | 0.5 mg/kg | 0.414 µM | 1.2 | 0.3 mg/kg | 5.3 mg/kg |  |  |
| Cl.NC(=O)[C@@H]1CCCN1C(=O)[C@H](Cc1ccc([N+](=O)[O-])cc1)NC(=O)CNC(=O)[C@@H](CS(=O)(=O)O)NC(=O)[C@@H](N)Cc1ccc(O)cc1 | 5.9 mg/kg | 0.0894 µM |  |  | 19 mg/kg |  |  |
| C[S+](C)CC[C@@H](NC(=O)[C@H](Cc1ccc(O)cc1)N=C(N)N)C(=O)NCC(=O)N[C@@H](Cc1ccc([N+](=O)[O-])cc1)C(=O)N1CCC[C@H]1C(N)=O.Cl.Cl | 0.5 mg/kg | 0.525 µM | 4.2 | 1.1 mg/kg | 10.9 mg/kg |  |  |
| CSCC[C@H](NC(=O)[C@@H](N)Cc1ccc(O)cc1)C(=O)NCC(=O)N[C@@H](Cc1ccc([N+](=O)[O-])cc1)C(=O)N1CCC[C@H]1C(N)=O (H-YMG[Phe(4-NO2)]P-NH2) | 0.1 mg/kg | 0.0018 µM | 1.2 | 0.4 mg/kg | 1.6 mg/kg |  |  |
| NC(=O)[C@@H]1CCCN1C(=O)[C@H](Cc1ccc([N+](=O)[O-])cc1)NC(=O)CNC(=O)[C@@H](CSS(=O)(=O)O)NC(=O)[C@@H](N)Cc1ccc(O)cc1 (H-Y[X1]G[Phe(4-NO2)]P-NH2) | 0.5 mg/kg | 0.0075 µM | 3.9 | 0.4 mg/kg | 9.7 mg/kg |  |  |
| C[S+](C)CC[C@@H](NC(=O)[C@@H](N)Cc1ccc(O)cc1)C(=O)NCC(=O)N[C@@H](Cc1ccc([N+](=O)[O-])cc1)C(=O)N1CCC[C@H]1C(N)=O.Cl.Cl (H-Y[X2]G[Phe(4-NO2)]P-NH2) | 8.1 mg/kg | 0.0612 µM |  | 3.1 mg/kg |  | 3.3 |  |
| Cl.NC(=O)[C@@H]1CCCN1C(=O)[C@H](Cc1ccc([N+](=O)[O-])cc1)NC(=O)CNC(=O)[C@@H](CCS(=O)(=O)O)NC(=O)[C@@H](N)Cc1ccc(O)cc1 (H-Y[X3]G[Phe(4-NO2)]P-NH2) | 3.5 mg/kg | 0.807 µM | 4.2 | 3.1 mg/kg | 18.6 mg/kg |  |  |
| N=C(N)NCCC[C@@H](NC(=O)[C@H](Cc1ccc(O)cc1)NC(=N)N)C(=O)NCC(=O)N[C@@H](Cc1ccc([N+](=O)[O-])cc1)C(=O)N1CCC[C@H]1C(N)=O ({Tyr(Nα-amidino)}-[dR]G[Phe(4-NO2)]P-NH2) | 0.8 mg/kg | 0.42 µM | 4.6 | 1.3 mg/kg |  |  | 25 mg/kg |
| CN1CC[C@]23c4c5ccc(O)c4O[C@H]2[C@@H](O)C=C[C@H]3[C@H]1C5 [MORPHINE] | 0.5 mg/kg |  |  |  |  |  |  |
